Here are results for one compound from ChEMBL document CHEMBL5154713, “Illuminating a Dark Kinase: Structure-Guided Design, Synthesis, and Evaluation of a Potent Nek1 Inhibitor and Its Effects on the Embryonic Zebrafish Pronephros” (J Med Chem, 2022).

Structures are written as SMILES. A value given as a limit tells only on which side of the number the result lay.

Assay [1] addresses Inhibitor of nuclear factor kappa-B kinase subunit alpha (Homo sapiens) (UniProt O15111). Kind of assay: Inhibition of human full length recombinant IKKalpha assessed as residual activity at 1 uM using peptide as substrate incubated for 40 mins in presence of [gamma 33P]-ATP by radiometric scintillation counting assay relative to control. The method, boiled down: (§1)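 Commercial radiometric panel of 50 kinases. Each recombinant human kinase was tested at a single compound concentration of 1 μM. ATP was set within 15 μM of the apparent Km for ATP for each kinase. Residual activity is relative to control and is the mean of two independent experiments.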

Assay [2] addresses Interleukin-1 receptor-associated kinase 4 (Homo sapiens) (UniProt Q9NWZ3). Kind of assay: Inhibition of human full length IRAK4 assessed as residual activity at 1 uM using myelin basic protein as substrate incubated for 40 mins in presence of [gamma 33P]-ATP by radiometric scintillation counting assay relative to control. A digest of the protocol: as §1
The species named for assay [3] is Homo sapiens. Kind of assay: Inhibition of human full length recombinant CDK2/cyclinE assessed as residual activity at 1 uM using histone H1 as substrate incubated for 40 mins in presence of [gamma 33P]-ATP by radiometric scintillation counting assay relative to control. A digest of the protocol:
as §1

Assay [4] concerns the target Casein kinase I isoform gamma-1 (Homo sapiens) (UniProt Q9HCP0). Kind of assay: Inhibition of recombinant human CK1gamma1 (25 to 355 residues) assessed as residual activity at 1 uM using KRRRALS(p)VASLPGL as substrate measured after 40 mins in presence of [gamma33P]ATP by radiometric scintillation counting method relative to control. A digest of the protocol:
as §1

Assay [5] has as its target RAC-alpha serine/threonine-protein kinase (Homo sapiens) (UniProt P31749). The assay can be described thus: Inhibition of human full length Akt1 assessed as residual activity at 1 uM using GRPRTSSFAEGKK as substrate incubated for 40 mins in presence of [gamma 33P]-ATP based radiometric scintillation counting assay relative to control. The method, boiled down:
as §1

The target in assay [6] is CDK6/cyclin D3 (Homo sapiens) (UniProt P30281+Q00534). The assay can be described thus: Inhibition of human full length recombinant CDK6/CyclinD3 assessed as residual activity at 1 uM using histone H1 as substrate incubated for 40 mins in presence of [gamma 33P]-ATP by radiometric scintillation counting assay relative to control. Type of assay: protein-complex assay. The method, boiled down:
as §1

Assay [7] concerns the target Serine/threonine-protein kinase 4 (Homo sapiens) (UniProt Q13043). Kind of assay: Inhibition of human full length recombinant MST1 assessed as residual activity at 1 uM using KKSRGDYMTMQIG as substrate incubated for 40 mins in presence of [gamma 33P]-ATP by radiometric scintillation counting assay relative to control. The method, boiled down:
as §1

Assay [8] deals with Serine/threonine-protein kinase Nek11 (Homo sapiens) (UniProt Q8NG66). The assay can be described thus: Inhibition of human full length recombinant NEK11 assessed as residual activity at 1 uM using myelin basic protein as substrate incubated for 40 mins in presence of [gamma 33P]-ATP by radiometric scintillation counting assay relative to control. The method, boiled down: as §1

Assay [9] addresses Inhibitor of nuclear factor kappa-B kinase subunit epsilon (Homo sapiens) (UniProt Q14164). Kind of assay: Inhibition of human full length recombinant IKKepsilon assessed as residual activity at 1 uM using casein as substrate incubated for 40 mins in presence of [gamma 33P]-ATP by radiometric scintillation counting assay relative to control. The method, boiled down: as §1
The target in assay [10] is Phosphatidylinositol 4,5-bisphosphate 3-kinase catalytic subunit beta isoform (Homo sapiens) (UniProt P42338). Kind of assay: Inhibition of human full length recombinant PI3Kbeta assessed as residual activity using phosphatidylinositol 4,5-bisphosphate as substrate at 1 uM incubated for 40 mins in presence of ATP by HTRF assay relative to control.
Chain of Phosphatidylinositol 4,5-bisphosphate 3-kinase catalytic subunit beta isoform (Homo sapiens) (P42338 whole entry, looked up, canonical isoform): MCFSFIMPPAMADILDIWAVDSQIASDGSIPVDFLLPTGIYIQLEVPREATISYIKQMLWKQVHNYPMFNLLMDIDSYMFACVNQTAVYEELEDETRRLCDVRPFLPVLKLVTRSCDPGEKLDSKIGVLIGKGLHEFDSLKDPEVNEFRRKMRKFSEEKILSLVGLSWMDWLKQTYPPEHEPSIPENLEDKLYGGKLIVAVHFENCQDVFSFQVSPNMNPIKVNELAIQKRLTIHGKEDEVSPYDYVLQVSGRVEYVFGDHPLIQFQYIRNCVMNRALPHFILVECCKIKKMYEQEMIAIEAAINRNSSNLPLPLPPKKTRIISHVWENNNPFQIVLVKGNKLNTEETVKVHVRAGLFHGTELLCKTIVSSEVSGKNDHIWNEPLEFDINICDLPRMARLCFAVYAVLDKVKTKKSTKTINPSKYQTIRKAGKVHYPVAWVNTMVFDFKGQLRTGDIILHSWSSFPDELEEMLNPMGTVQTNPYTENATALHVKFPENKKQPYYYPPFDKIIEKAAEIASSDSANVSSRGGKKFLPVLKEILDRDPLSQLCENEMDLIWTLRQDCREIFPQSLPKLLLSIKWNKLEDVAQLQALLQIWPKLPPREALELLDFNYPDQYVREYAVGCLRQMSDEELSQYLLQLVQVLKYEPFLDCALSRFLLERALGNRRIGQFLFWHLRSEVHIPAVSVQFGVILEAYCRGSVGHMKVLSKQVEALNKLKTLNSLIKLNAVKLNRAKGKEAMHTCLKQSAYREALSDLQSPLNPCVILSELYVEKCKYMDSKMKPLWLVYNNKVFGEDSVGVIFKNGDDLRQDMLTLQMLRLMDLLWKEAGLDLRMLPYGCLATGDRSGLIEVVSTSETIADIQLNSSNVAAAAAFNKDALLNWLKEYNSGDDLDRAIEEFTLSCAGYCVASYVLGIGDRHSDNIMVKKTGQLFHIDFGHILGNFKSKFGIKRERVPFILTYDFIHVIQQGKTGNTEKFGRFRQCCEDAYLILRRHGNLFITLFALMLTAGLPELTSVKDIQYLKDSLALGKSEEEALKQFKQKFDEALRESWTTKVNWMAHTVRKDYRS
Assay [11] deals with Tyrosine-protein kinase Lyn (Homo sapiens) (UniProt P07948). The assay can be described thus: Inhibition of recombinant human Lyn assessed as residual activity at 1 uM using poly(Glu, Tyr) 4:1 as substrate after 40 mins in presence of [gamma-33ATP] by scintillation counting based radiometry assay relative to control. The method, boiled down:
as §1

Assay [12] is filed under the species Homo sapiens. The assay can be described thus: Inhibition of recombinant full length human CK2alpha2 assessed as residual activity at 1 uM using RRRDDDSDDD as substrate incubated 40 mins in presence of [gamma-33ATP] by scintillation counting based radiometry assay relative to control. The method, boiled down: as §1

Chain of Interleukin-1 receptor-associated kinase 4 (Homo sapiens) (Q9NWZ3 whole entry): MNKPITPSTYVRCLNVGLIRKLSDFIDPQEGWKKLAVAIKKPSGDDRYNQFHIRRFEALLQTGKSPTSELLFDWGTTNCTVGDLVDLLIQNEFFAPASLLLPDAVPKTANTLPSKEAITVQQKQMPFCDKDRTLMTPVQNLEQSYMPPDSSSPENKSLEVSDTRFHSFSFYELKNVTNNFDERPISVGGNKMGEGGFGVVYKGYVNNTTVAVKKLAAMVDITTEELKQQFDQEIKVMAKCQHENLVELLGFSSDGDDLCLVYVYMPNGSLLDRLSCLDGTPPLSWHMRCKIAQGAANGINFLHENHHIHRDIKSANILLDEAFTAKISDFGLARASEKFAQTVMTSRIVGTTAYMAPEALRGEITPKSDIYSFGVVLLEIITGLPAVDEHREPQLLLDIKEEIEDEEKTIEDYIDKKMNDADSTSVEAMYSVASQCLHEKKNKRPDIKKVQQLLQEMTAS
Chain of Inhibitor of nuclear factor kappa-B kinase subunit alpha (Homo sapiens) (O15111 whole entry): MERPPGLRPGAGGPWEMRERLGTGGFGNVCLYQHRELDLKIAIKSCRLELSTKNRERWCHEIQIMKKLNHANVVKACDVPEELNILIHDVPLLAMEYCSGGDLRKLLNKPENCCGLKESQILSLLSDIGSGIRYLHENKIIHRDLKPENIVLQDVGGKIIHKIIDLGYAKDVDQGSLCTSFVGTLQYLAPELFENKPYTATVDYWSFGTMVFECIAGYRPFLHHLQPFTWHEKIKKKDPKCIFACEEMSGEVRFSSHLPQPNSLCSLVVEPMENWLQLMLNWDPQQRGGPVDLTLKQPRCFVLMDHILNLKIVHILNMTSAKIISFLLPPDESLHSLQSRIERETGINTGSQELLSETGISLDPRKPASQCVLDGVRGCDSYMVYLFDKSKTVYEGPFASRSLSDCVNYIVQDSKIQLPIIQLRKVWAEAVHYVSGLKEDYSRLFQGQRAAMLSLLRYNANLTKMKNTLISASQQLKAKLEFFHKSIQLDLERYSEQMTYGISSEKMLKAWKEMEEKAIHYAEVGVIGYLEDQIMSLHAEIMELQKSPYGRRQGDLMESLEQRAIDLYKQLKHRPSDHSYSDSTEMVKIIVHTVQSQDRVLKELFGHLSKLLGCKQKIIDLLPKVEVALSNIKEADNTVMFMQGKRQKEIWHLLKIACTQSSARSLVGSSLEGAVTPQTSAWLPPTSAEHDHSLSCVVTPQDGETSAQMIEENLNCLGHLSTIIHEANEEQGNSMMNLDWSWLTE
Chain of Tyrosine-protein kinase Lyn (Homo sapiens) (P07948 2-512 limits assumed): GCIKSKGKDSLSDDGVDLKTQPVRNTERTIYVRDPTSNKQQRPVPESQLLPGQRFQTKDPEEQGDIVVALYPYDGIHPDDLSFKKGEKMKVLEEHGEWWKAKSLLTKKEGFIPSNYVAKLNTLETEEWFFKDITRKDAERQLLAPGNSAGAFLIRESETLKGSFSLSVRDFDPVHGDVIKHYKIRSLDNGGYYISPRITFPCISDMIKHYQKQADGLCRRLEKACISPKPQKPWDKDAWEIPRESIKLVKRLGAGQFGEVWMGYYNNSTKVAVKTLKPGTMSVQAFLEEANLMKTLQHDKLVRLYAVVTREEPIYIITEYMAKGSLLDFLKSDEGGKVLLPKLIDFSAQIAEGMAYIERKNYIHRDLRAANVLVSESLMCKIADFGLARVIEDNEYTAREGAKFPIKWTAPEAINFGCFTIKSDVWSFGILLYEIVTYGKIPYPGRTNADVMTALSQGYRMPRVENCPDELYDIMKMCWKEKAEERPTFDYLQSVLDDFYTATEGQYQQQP
Chain of Casein kinase I isoform gamma-1 (Homo sapiens) (Q9HCP0 whole entry, looked up, the tested form may be a part, canonical isoform): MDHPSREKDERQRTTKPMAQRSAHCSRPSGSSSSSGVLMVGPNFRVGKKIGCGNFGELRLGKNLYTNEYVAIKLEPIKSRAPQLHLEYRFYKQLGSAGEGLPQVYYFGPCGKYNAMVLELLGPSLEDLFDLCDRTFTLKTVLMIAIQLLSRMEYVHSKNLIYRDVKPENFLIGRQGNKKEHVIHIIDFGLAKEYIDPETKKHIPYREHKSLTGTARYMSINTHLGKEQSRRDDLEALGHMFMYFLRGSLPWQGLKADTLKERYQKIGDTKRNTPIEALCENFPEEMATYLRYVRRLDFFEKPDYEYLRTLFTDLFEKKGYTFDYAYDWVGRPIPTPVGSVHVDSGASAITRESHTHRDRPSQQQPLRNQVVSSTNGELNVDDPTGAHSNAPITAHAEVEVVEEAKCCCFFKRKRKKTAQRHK
Chain of RAC-alpha serine/threonine-protein kinase (Homo sapiens) (P31749 whole entry): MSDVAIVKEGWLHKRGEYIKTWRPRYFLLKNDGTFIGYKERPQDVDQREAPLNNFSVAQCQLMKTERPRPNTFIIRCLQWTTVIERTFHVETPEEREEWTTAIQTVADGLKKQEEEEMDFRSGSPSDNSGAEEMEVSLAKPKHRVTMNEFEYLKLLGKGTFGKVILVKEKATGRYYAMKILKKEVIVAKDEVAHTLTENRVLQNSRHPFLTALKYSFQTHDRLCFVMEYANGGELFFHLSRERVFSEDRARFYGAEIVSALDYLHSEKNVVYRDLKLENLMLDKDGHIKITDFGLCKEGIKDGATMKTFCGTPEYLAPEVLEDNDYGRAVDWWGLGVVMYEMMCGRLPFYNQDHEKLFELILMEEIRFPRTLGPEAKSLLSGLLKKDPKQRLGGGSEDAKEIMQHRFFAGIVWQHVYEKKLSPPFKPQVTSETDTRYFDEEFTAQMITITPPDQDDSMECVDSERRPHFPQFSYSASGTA
Chain of Serine/threonine-protein kinase 4 (Homo sapiens) (Q13043 whole entry): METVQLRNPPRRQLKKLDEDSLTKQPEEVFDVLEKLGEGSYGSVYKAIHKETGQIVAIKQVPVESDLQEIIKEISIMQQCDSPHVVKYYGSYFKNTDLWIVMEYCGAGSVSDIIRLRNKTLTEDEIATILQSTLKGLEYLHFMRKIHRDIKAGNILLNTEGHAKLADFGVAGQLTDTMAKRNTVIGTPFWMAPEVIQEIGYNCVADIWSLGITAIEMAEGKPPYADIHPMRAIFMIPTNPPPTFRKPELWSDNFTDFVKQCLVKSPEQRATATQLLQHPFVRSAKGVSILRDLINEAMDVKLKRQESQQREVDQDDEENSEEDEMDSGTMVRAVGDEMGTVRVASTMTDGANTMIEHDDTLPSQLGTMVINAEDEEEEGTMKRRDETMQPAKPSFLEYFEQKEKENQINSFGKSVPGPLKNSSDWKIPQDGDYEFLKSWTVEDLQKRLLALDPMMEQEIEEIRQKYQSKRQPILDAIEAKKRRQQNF
Chain of Inhibitor of nuclear factor kappa-B kinase subunit epsilon (Homo sapiens) (Q14164 whole entry, canonical isoform): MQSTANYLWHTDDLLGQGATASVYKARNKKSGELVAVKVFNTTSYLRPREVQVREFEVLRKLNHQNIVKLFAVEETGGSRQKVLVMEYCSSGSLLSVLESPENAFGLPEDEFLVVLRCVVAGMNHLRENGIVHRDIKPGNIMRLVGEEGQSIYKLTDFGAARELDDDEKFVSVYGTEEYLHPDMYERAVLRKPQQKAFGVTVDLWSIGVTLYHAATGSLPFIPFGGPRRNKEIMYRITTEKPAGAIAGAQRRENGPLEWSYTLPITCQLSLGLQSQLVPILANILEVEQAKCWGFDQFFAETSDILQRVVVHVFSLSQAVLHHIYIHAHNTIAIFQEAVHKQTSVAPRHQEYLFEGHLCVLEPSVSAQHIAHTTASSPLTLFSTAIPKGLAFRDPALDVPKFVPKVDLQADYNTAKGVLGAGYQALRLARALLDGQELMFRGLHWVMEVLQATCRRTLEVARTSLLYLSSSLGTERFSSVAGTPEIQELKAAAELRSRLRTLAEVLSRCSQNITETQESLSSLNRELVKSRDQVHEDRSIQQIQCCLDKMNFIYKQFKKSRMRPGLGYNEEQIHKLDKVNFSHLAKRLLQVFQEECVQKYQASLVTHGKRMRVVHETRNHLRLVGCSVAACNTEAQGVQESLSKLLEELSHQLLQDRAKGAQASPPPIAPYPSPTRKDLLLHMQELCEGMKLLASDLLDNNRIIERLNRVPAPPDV

On to `O=S(=O)(N[C@@H](CO)Cc1c[nH]c2ccccc12)c1ccc(-c2ccnc3[nH]ccc23)cc1`, for which the Activity in [1] was < 75%; in assay [2] it was > 75%; in assay [3], > 75%; in assay [4], > 75%; in [5] it was > 75%; in assay [6], > 75%. In addition, the Activity in assay [7], in assay [8], in assay [9], in assay [10], in [11] and in assay [12] was > 75% in each case.
